Common to all, as to assay type: cell-based
Assay [1] concerns the target T1, Nucleotide-binding oligomerization domain-containing protein 1 (Homo sapiens) (UniProt Q9Y239).
T1 sequence (whole entry): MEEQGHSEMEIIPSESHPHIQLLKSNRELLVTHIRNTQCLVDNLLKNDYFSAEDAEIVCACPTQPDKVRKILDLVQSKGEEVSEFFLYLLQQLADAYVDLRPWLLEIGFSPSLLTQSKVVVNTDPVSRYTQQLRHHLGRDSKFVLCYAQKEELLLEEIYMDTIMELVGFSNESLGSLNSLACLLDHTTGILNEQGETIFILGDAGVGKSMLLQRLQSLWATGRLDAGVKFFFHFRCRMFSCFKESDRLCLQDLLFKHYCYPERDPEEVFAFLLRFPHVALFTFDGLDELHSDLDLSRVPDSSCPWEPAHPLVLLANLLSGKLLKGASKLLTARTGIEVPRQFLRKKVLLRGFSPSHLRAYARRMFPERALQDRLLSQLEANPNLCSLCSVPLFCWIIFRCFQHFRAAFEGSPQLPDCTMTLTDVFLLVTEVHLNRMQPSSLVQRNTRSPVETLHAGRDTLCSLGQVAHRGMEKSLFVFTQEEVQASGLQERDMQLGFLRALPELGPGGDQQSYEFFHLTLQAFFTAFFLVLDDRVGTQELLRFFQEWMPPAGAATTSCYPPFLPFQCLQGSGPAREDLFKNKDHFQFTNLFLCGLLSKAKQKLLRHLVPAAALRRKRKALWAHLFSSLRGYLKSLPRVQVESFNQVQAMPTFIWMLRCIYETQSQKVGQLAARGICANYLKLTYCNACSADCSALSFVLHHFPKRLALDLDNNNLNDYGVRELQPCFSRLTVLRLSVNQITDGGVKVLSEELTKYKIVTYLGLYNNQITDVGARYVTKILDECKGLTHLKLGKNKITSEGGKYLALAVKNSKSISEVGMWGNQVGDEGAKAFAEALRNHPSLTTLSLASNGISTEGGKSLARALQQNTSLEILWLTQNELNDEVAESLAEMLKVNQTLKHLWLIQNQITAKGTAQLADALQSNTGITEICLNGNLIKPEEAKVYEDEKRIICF
The experiment in a line: Antagonist activity at human NOD1 expressed in HEK-blue cells assessed as inhibition of C12-iE-DAP-stimulated cell activation at 5 uM preincubated for 3 hrs followed by C12-iE-DAP addition measured after 20 hrs by SEAP reporter gene assay. (In general: A reporter such as luciferase makes a cellular process visible.)

Assay [2] addresses T2, Nucleotide-binding oligomerization domain-containing protein 2 (Homo sapiens, UniProt Q9HC29). The experiment in a line: Antagonist activity at human NOD2 expressed in HEK-Blue cells assessed as inhibition of MDP-stimulated cell activation at 10 uM preincubated for 3 hrs followed by MDP addition measured after 20 hrs by SEAP reporter gene assay. In short, it runs like this: (§1)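 HEK-Blue hNOD1 or hNOD2 cells preincubated with compound 3 h, then stimulated 20 h with C12-iE-DAP 50 ng/mL (NOD1) or MDP 100 ng/mL (NOD2); SEAP in supernatant quantified. Primary screen at 10 μM, hits repeated in triplicate; IC50 from dose-response, mean ± SD (n = 3), only for compounds reaching ≥50% inhibition at the screening concentration.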

Assay [3] concerns the target T2, Nucleotide-binding oligomerization domain-containing protein 2. Description: Antagonist activity at human NOD2 expressed in HEK-Blue cells assessed as inhibition of MDP-stimulated cell activation preincubated for 3 hrs followed by MDP addition measured after 20 hrs by SEAP reporter gene assay. In short, it runs like this: as §1
Assay [4] deals with T1, Nucleotide-binding oligomerization domain-containing protein 1 (Homo sapiens). Description: Antagonist activity at human NOD1 expressed in HEK-Blue cells assessed as inhibition of C12-iE-DAP-stimulated cell activation at 10 uM preincubated for 3 hrs followed by C12-iE-DAP addition measured after 20 hrs by SEAP reporter gene assay. The method in brief:
as §1

Assay [5] deals with T2, Nucleotide-binding oligomerization domain-containing protein 2. The experiment in a line: Antagonist activity at human NOD2 expressed in HEK-Blue cells assessed as inhibition of MDP-stimulated cell activation at 5 uM preincubated for 3 hrs followed by MDP addition measured after 20 hrs by SEAP reporter gene assay.
In assay [6] the target is T3, Nucleotide-binding oligomerization domain-containing protein 1 (Homo sapiens, UniProt Q9Y239).
T3 sequence (Q9Y239 whole entry): T1 sequence (whole entry)
Description: Antagonist activity at human NOD1 expressed in HEK-blue cells assessed as inhibition of C12-iE-DAP-stimulated cell activation preincubated for 3 hrs followed by C12-iE-DAP addition measured after 20 hrs by SEAP reporter gene assay. The method in brief: as §1

T2 sequence (Q9HC29 whole entry, the tested form may be a part): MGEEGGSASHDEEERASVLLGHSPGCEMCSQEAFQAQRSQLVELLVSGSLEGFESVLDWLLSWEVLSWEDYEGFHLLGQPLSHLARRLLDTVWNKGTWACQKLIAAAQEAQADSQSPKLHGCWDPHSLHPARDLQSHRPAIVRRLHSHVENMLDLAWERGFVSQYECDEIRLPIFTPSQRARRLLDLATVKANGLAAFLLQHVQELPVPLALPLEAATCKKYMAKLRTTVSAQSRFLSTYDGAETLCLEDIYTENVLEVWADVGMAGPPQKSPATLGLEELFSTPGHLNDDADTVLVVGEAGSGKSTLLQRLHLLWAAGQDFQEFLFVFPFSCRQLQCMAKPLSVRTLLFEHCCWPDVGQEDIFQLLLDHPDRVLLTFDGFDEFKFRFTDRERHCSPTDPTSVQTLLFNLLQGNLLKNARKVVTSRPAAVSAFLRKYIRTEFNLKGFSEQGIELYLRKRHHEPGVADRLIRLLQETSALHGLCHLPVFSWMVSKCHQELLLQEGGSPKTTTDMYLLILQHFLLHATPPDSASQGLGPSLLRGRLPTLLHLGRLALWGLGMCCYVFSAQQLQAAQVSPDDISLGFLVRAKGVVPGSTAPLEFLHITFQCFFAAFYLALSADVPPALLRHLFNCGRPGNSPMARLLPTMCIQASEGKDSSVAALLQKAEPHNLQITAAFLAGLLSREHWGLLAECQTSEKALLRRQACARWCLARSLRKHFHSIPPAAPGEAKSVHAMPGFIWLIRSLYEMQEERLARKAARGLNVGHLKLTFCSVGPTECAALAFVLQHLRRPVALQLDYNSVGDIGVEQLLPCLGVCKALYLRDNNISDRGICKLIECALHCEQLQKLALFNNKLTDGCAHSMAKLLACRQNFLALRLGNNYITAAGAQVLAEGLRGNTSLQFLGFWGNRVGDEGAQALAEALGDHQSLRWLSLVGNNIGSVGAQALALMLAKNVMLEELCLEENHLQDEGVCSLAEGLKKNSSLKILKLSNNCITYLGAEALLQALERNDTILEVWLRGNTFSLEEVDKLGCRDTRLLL

As a reminder, the inhibition is the percentage by which the read-out fell short of the control. By IC50 is commonly meant the concentration that gives 50% inhibition. `CN(C)c1cccc(Oc2cc3c(cc2NC(=O)COCc2ccccc2)NC(=O)[C@@H](CCC(=O)NC2CC2)NC3=O)c1`: the inhibition in assay [1] was found to be 35.8%; in assay [2] it was 57%; in assay [4], 57.1%; in assay [5], 43.7%. Moreover, the figures for the IC50 in assay [3] and in assay [6] were 7140 nM and 8620 nM, respectively.

In the case of `CCCCN(CCCC)C(=O)CC[C@H]1NC(=O)c2cc(Oc3cccc(N(C)C)c3)c(NC(=O)COCc3ccccc3)cc2NC1=O`, the inhibition worked out at 81.8% in assay [1], 88.6% in assay [2], 82% in assay [4] and 85% in assay [5]. The IC50 in assay [3] was 1320 nM; in assay [6] it was 1300 nM.

In the case of `CCCCNC(=O)CC[C@H]1NC(=O)c2cc(Oc3cccc(N(C)C)c3)c(NC(=O)COCc3ccccc3)cc2NC1=O`, the inhibition stood at 81.8% in assay [1], 71.6% in assay [2], 86% in assay [4] and 60.5% in assay [5]. The IC50 in assay [3] came to 2880 nM; in assay [6], 1290 nM.

In the case of `COC(=O)CC[C@H]1NC(=O)c2cc(Oc3cccc(N(C)C)c3)c(NC(=O)COCc3ccc4ccccc4c3)cc2NC1=O`, the inhibition in assay [1] worked out at 77.7%; in assay [5], 70.9%. For the same compound, the concentration for half-maximal inhibition (IC50) in assay [3] was found to be 1580 nM; in assay [6], 1610 nM.

`COC(=O)CC[C@H]1NC(=O)c2cc(Oc3cccc(N4CCCC4)c3)c(NC(=O)COCc3ccc(Cl)cc3)cc2NC1=O`: the inhibition in assay [1] came out at 80.9%; in assay [2] it was 94%; in assay [4], 86.6%; in assay [5], 86%. In addition, the IC50 in assay [3] turned out to be 1500 nM; in assay [6], 1390 nM.

Take `COC(=O)CC[C@H]1NC(=O)c2cc(Oc3cccc(N(C)C)c3)c(NC(=O)COCc3cccc(Cl)c3)cc2NC1=O`: the inhibition in assay [1] was determined as 76.7%; in assay [2], 84.1%; in assay [4], 81.8%; in assay [5] it was 71.5%. Further, the figures for the IC50 in assay [3] and in assay [6] were 2080 nM and 1290 nM, respectively.

Regarding `COC(=O)CC[C@H]1NC(=O)c2cc(Oc3cc(Cl)c(Cl)c(N(C)C)c3Cl)c(NC(=O)COCc3ccccc3)cc2NC1=O`, the inhibition in assay [1] is 79.8%; in assay [2] it was 34%; in assay [4], 65.3%; in assay [5] it was 55.9%. For the same compound, the IC50 in assay [3] was 3780 nM; in assay [6], 1330 nM.

`COC(=O)CC[C@H]1NC(=O)c2cc(Oc3cccc(N(C)C)c3)c(NC(=O)COCc3ccc(F)cc3)cc2NC1=O`: the inhibition in assay [1] amounted to 73.7%; in assay [2], 71.4%; in assay [4], 46.4%; in assay [5], 63.1%. Moreover, the IC50 in assay [3] worked out at 3100 nM; in assay [6], 2360 nM.

With `CN(C)c1cccc(Oc2cc3c(cc2NC(=O)COCc2ccccc2)NC(=O)[C@@H](CCC(=O)N2CCCCC2)NC3=O)c1`, the inhibition stood at 82.8% in assay [1], 80.6% in assay [2], 86.7% in assay [4] and 63.3% in assay [5]. Further, the 50% inhibitory concentration (IC50) in assay [3] was found to be 2990 nM; in assay [6], 1110 nM.

As to `COC(=O)CC[C@H]1NC(=O)c2cc(Oc3cccc(N(C)C)c3)c(NC(=O)COCc3ccc(C#N)cc3)cc2NC1=O`, the inhibition was found to be 65.4% in assay [1], 67.9% in assay [2], 59.6% in assay [4] and 72.8% in assay [5]. Moreover, the IC50 in assay [3] is 2510 nM; in assay [6], 3990 nM.

For the compound `CN(C)C(=O)CC[C@H]1NC(=O)c2cc(Oc3cccc(N(C)C)c3)c(NC(=O)COCc3ccccc3)cc2NC1=O`, the inhibition in assay [1] was determined as 43.1%; in assay [2], 35.5%; in assay [4] it was 68%; in assay [5], 31%. Moreover, the IC50 in assay [6] came to 4950 nM.

With `COC(=O)CC[C@H]1NC(=O)c2cc(Oc3cccc(N(C)C)c3)c(NC(=O)COCc3ccc(Br)cc3)cc2NC1=O`, the inhibition was determined as 91% in assay [1], 95.2% in assay [2], 93.9% in assay [4] and 85% in assay [5]. In addition, the IC50 in assay [3] was 1190 nM; in assay [6], 580 nM.

Regarding `COC(=O)CC[C@H]1NC(=O)c2cc(Oc3cc(Cl)cc(N(C)C)c3)c(NC(=O)COCc3ccccc3)cc2NC1=O`, the inhibition was 47.1% in assay [1], 56.5% in assay [2], 4.89% in assay [4] and 54.9% in assay [5]. Moreover, the IC50 in assay [3] came out at 5050 nM.

In the case of `COC(=O)CC[C@H]1NC(=O)c2cc(Oc3cccc(N(C)C)c3)c(NC(=O)COCc3ccc(OC)cc3)cc2NC1=O`, the inhibition was found to be 8.57% in assay [1], 56.5% in assay [2], 21.6% in assay [4] and 34.1% in assay [5]. Moreover, the IC50 in assay [3] is 9510 nM.

For the compound `COC(=O)CC[C@H]1NC(=O)c2cc(Oc3cccc(N(C)C)c3)c(NC(=O)COCc3ccc(C(F)(F)F)cc3)cc2NC1=O`, the inhibition in assay [1] was 89.8%; in assay [2] it was 91.9%; in assay [4], 90.7%; in assay [5], 89%. The values for the IC50 in assay [3] and in assay [6] were 870 nM and 940 nM, respectively.

Consider `COC(=O)CC[C@H]1NC(=O)c2cc(Oc3cccc(N(C)C)c3)c(NC(=O)COCc3cccc(F)c3)cc2NC1=O`, for which the inhibition in assay [1] was 83.9%; in assay [2], 82.9%; in assay [4], 89.8%; in assay [5] it was 67%. The IC50 in assay [3] was determined as 4020 nM; in assay [6] it was 1370 nM.

In the case of `COC(=O)CC[C@H]1NC(=O)c2cc(Oc3cccc(N(C)C)c3)c(NC(=O)COCc3ccc(C(C)(C)C)cc3)cc2NC1=O`, the inhibition came out at 67.7% in assay [1], 75.7% in assay [2], 73.3% in assay [4] and 75.2% in assay [5]. The IC50 was determined as 2390 nM in assay [3] and 1960 nM in assay [6].

As for `CCCNC(=O)CC[C@H]1NC(=O)c2cc(Oc3cccc(N(C)C)c3)c(NC(=O)COCc3ccc(F)cc3)cc2NC1=O`, the inhibition is 68% in assay [1], 48.8% in assay [2], 80.1% in assay [4] and 30.8% in assay [5]. In addition, the IC50 in assay [6] came to 2810 nM.

For `COC(=O)CC[C@H]1NC(=O)c2cc(Oc3cccc(N(C)C)c3)c(NC(=O)COCc3ccc(F)c(F)c3)cc2NC1=O`, the inhibition in assay [1] came out at 83.7%; in assay [2], 91.2%; in assay [4], 89%; in assay [5] it was 83.5%. Besides, the IC50 in assay [3] amounted to 1700 nM; in assay [6] it was 1160 nM.

For the compound `CN(C)c1cccc(Oc2cc3c(cc2NC(=O)COCc2ccccc2)NC(=O)[C@@H](CCC(=O)NC(C)(C)C)NC3=O)c1`, the inhibition in assay [1] turned out to be 80.3%; in assay [2], 92.1%; in assay [4] it was 87.6%; in assay [5], 80.3%. Moreover, the IC50 in assay [3] came to 2270 nM; in assay [6] it was 1110 nM.

With `C[C@@H]1NC(=O)c2cc(Oc3cccc(N(C)C)c3)c(NC(=O)COCc3ccc(C(F)(F)F)cc3)cc2NC1=O`, the figures for the inhibition in assay [1] and in assay [5] were 73.8% and 64.5%, respectively. In addition, the IC50 in assay [3] came to 940 nM; in assay [6] it was 1930 nM.

Consider `COC(=O)CC[C@@H]1NC(=O)c2cc(Oc3cccc(N(C)C)c3)c(NC(=O)COCc3ccc(C(F)(F)F)cc3)cc2NC1=O`, for which the inhibition in assay [1] was 89.6%; in assay [5], 87.8%. The IC50 in assay [3] came to 590 nM; in assay [6], 580 nM.

The values above are taken from ChEMBL document CHEMBL4014339, “Discovery of 1,4-Benzodiazepine-2,5-dione (BZD) Derivatives as Dual Nucleotide Binding Oligomerization Domain Containing 1/2 (NOD1/NOD2) Antagonists Sensitizing Paclitaxel (PTX) To Suppress Lewis Lung Carcinoma (LLC) Growth in Vivo” (J Med Chem, 2017).
